We go through two compounds from ChEMBL document CHEMBL4000256, “Light-Regulated NO Release as a Novel Strategy To Overcome Doxorubicin Multidrug Resistance” (ACS Med Chem Lett, 2017).

Data set [1] concerns M14. The data set can be described thus: Dark toxicity in human M14 cells assessed as increase in nitrite levels at 5 uM measured after 20 mins by Griess reagent based spectrophotometric method. The format is cell-based. Conditions: m14, 20 min.
The target of data set [2] is Multidrug resistance-associated protein 1 (Homo sapiens, UniProt P33527). Description: Inhibition of MRP1 in 7 mW/cm'2 irradiated human M14 cells assessed as nitration of tyrosine in MRP1 at 5 uM measured after 20 mins by immunoblotting. The method, boiled down:
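M14 melanoma cells held 20 min at room temperature in PBS under 400 nm light (7 mW/cm2) with 5 μM compound, alone or with equimolar doxorubicin. Nitrated ABC transporters (Pgp, MRP1, MRP4, BCRP) detected by immunoblot.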
In general terms: A western blot detects proteins with antibodies after separation by electrophoresis.

The species named for data set [3] is Homo sapiens. The data set can be described thus: Inhibition of Pgp in 7 mW/cm'2 irradiated human M14 cells assessed as reduction in P-gp ATPase activity at 5 uM measured after 20 mins by spectrophotometric method. A digest of the protocol: (§1)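 M14 melanoma cells held 20 min at room temperature in PBS under 400 nm light (7 mW/cm2) with 5 μM compound, alone or with equimolar doxorubicin. Transporter ATPase activity then measured; n = 3.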

The target of data set [4] is T1, ATP-binding cassette sub-family C member 4 (Homo sapiens, UniProt O15439).
T1 sequence (O15439 whole entry): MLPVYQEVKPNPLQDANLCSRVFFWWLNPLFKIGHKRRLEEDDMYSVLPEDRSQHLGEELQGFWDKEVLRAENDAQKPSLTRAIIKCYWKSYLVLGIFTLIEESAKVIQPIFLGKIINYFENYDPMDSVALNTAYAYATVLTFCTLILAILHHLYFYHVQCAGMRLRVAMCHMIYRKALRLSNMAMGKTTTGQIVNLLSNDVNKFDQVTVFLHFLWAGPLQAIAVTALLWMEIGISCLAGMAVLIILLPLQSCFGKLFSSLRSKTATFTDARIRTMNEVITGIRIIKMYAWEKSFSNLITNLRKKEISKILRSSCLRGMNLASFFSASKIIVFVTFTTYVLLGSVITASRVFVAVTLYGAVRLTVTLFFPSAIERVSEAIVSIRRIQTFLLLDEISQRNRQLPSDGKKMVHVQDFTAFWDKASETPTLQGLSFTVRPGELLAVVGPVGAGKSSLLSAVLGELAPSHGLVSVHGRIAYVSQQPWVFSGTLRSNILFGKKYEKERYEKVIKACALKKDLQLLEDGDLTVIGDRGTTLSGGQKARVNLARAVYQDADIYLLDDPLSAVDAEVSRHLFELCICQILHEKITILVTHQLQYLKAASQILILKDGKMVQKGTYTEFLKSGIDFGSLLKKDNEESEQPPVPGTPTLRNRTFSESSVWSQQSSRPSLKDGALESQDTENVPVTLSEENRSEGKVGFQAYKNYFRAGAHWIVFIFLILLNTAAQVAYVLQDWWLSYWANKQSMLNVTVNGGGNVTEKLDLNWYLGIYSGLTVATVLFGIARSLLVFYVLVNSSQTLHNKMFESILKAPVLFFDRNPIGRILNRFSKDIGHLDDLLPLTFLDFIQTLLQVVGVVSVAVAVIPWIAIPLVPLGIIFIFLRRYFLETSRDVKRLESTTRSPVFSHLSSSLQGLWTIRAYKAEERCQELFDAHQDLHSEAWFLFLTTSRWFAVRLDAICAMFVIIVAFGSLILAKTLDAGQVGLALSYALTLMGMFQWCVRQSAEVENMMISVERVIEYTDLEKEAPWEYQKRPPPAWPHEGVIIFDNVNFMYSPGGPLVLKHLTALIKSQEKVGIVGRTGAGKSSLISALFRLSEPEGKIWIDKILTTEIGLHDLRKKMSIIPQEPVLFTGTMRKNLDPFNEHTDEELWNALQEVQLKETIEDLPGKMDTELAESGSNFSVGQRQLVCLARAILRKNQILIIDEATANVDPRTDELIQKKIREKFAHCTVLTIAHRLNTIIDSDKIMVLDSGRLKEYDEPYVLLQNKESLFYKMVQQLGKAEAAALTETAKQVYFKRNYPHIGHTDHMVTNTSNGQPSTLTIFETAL
The data set can be described thus: Inhibition of MRP4 in 7 mW/cm'2 irradiated human M14 cells assessed as reduction in MRP4 ATPase activity at 5 uM measured after 20 mins by spectrophotometric method. The method, boiled down: as §1

In data set [5] the target is T2, Broad substrate specificity ATP-binding cassette transporter ABCG2 (Homo sapiens, UniProt Q9UNQ0).
T2 sequence (Q9UNQ0 whole entry): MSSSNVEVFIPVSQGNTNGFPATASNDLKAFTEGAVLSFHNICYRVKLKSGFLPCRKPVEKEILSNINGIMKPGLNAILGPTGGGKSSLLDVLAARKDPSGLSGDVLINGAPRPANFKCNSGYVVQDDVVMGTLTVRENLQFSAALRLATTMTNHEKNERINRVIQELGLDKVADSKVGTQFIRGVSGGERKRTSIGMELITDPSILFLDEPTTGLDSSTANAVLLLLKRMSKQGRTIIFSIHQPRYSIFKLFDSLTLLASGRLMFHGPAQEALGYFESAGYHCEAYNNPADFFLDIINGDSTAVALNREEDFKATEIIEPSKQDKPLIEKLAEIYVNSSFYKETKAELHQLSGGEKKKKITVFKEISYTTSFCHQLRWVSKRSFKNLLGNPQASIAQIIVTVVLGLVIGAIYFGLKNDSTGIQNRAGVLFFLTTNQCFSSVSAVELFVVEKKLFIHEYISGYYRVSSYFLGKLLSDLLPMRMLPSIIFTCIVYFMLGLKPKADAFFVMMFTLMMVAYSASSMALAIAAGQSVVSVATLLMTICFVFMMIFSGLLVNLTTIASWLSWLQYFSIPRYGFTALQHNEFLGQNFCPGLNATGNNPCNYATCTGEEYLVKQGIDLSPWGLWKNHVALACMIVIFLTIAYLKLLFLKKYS
Description: Inhibition of BCRP in 7 mW/cm'2 irradiated human M14 cells assessed as reduction in BCRP ATPase activity at 5 uM measured after 20 mins by spectrophotometric method. A digest of the protocol:
as §1

Data set [6] has as its system Fibroblast. Description: Cytotoxicity against 7 mW/cm'2 irradiated human fibroblasts at 5 uM measured after 20 mins by spectrophotometric method. Type of data set: cell-based. A digest of the protocol:
(§2)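 Human fibroblasts or rat H9c2 cardiomyocytes kept 20 min at room temperature in PBS, either in the dark or irradiated at λexc 400 nm, 7 mW/cm2, with or without 5 μM test agent. Cytotoxicity measured in triplicate; means ± SD, n = 3.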

The test system of data set [7] is H9c2. Description: Cytotoxicity against 7 mW/cm'2 irradiated rat H9c2 cells at 5 uM measured after 20 mins by spectrophotometric method. Type of data set: cell-based. Particulars: h9c2, 20 min. The method, boiled down: as §2
Data set [8] concerns H9c2. The data set can be described thus: Dark toxicity against rat H9c2 cells at 5 uM measured after 20 mins by spectrophotometric method. Particulars: h9c2, 20 min. The format is cell-based. A digest of the protocol: as §2
Data set [9] relates to Fibroblast. Description: Dark toxicity against human fibroblasts at 5 uM measured after 20 mins by spectrophotometric method. The format is cell-based. The method, boiled down: as §2
The nature of data set [10]: Induction of NO release in pH 7.4 PBS irradiated with 7 mW/cm2 light at 100 uM after 0.5 hrs by Griess assay. A digest of the protocol:
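Cell-free solution, 100 μM, in PBS (pH 7.4, 10 mM, 3% DMSO) irradiated at 400 nm (7 mW/cm2) for varying times. Nitrite generated is quantified by Griess assay.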
(In general: The Griess reaction detects nitrite, a stable product of nitric oxide.)

The source made the active and inactive calls. The calls are words filed in the database; no cut-off is given here.

Chain of Multidrug resistance-associated protein 1 (P33527 whole entry): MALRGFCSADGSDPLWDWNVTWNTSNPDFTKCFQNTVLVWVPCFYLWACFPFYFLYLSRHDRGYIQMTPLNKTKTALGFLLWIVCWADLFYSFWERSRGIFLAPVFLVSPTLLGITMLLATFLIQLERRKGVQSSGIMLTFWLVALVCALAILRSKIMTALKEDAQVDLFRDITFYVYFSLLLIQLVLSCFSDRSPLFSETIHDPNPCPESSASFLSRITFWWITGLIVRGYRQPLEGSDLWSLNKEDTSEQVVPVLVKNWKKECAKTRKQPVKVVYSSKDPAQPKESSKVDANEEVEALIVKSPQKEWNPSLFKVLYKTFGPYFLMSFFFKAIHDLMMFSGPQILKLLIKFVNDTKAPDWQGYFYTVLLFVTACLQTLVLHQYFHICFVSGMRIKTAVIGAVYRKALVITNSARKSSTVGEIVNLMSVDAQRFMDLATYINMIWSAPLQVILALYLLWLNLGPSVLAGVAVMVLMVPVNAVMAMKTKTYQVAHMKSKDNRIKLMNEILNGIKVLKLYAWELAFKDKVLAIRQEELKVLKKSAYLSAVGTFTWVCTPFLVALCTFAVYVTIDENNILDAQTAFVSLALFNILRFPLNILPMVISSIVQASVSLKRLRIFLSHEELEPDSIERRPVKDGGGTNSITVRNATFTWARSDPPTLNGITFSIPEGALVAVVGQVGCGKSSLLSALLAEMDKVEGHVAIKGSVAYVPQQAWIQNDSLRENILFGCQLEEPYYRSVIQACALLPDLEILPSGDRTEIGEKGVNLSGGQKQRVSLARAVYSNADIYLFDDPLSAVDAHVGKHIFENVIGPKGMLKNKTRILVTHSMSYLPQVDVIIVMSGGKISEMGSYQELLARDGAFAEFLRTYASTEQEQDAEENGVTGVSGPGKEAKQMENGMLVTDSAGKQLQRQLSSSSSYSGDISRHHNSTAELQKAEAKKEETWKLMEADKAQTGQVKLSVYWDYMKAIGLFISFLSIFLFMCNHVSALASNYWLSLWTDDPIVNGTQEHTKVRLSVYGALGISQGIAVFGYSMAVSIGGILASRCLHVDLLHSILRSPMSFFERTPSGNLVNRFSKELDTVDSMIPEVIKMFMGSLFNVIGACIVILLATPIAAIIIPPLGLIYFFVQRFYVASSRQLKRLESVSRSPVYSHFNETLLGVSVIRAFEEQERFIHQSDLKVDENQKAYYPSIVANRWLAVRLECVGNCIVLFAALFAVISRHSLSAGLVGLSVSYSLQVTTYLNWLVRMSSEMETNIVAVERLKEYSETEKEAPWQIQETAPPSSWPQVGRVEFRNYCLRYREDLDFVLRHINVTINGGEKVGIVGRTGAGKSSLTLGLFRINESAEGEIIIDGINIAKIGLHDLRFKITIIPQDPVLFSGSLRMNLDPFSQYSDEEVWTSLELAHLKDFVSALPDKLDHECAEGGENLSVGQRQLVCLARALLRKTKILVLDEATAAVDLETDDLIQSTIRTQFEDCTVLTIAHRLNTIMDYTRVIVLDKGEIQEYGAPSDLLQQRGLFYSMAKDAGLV

As for `NCCCNc1ccc([N+](=O)[O-])c(C(F)(F)F)c1`, the Activity entry in data set [1], in data set [6], in [7], in data set [8] and in data set [9] was “Non-Toxic” in each case. The “inhibition (INH)” value in data set [2], in [4] and in [5] was “Active” in each case. Also, in [3], the inhibition result is “Active”. In addition, the result in data set [10] was Active.
With `COc1cccc2c1C(=O)c1c(O)c3c(c(O)c1C2=O)C[C@@](O)(C(=O)COC(=O)c1ccc(C(=O)NCCCNc2ccc([N+](=O)[O-])c(C(F)(F)F)c2)cc1)C[C@@H]3O[C@H]1C[C@H](N)[C@H](O)[C@H](C)O1.Cl`, the Activity result in [1], in data set [6], in [7], in [8] and in data set [9] was “Non-Toxic” in each case. Also, the “inhibition (INH)” value in data set [2], in data set [4] and in data set [5] was “Active” in each case. Moreover, the inhibition result in data set [3] was “Active”. Moreover, in data set [10], the result was Active.
